pEC50: −log10 of the molar value.
Tests used:
[1] = system: L929 cells (TNF-α-induced necroptosis); experiment: Necroptosis induction and inhibition assay in L929; type: cell-based, mouse; settings: Mus musculus, L929, read-out: EC50^L929 against TNF-α-induced necroptosis, mouse TNF-α (20 ng/mL) and zVAD (10 μM), CCK-8
[2] = system: panel of 291 kinases; settings: 1 µM, overlapping panel of 272 kinases; ref 30 (Mandal et al., 2014); cited from earlier work
[3] = biological target: RIPK3-RIPK1 interaction (Mus musculus, UniProt Q9QZL0); experiment: RIPK1 immunoprecipitation; type: cell-based; settings: L929, 10 µM, 5 hours
RIPK3-RIPK1 interaction, sequence (Q9QZL0 whole entry): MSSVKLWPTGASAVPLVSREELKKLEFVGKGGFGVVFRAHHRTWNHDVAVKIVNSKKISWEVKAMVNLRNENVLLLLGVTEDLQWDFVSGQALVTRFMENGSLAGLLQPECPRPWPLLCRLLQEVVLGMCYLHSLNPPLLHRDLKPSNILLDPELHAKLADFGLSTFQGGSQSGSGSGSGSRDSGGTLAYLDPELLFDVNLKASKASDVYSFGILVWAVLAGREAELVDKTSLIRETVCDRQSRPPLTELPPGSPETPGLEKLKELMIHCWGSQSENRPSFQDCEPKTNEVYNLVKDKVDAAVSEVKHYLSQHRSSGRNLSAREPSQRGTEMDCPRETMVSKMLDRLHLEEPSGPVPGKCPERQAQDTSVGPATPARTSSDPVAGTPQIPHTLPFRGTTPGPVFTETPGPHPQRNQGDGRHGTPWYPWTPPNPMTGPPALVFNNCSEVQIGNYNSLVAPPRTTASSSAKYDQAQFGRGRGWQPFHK
Method in brief: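 Lysates were cleared at 17,000 g for 15 min at 4 °C, and an input sample was kept. Lysate was incubated with anti-RIPK1 antibody on protein A/G magnetic beads for 2 h at 4 °C. Co-precipitated RIPK3 was detected by Western blot. Normalized quantification came from three independent experiments.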

[4] = system: caspase 3 activity in L929 cell lysates; experiment: Caspase 3 activity in L929 cell lysates; type: cell-based, mouse
Method in brief: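 L929 cells were cultured 12 h in 12-well plates, then exposed to test compound or DMSO for 0, 1, 2, 3 or 4 h. Protein was measured by BCA. Lysate was incubated with Ac-DEVD-pNA overnight at 37 °C and read at A405 minus blank. Three experiments, each in triplicate.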

[5] = system: L929 RIPK3-/- + RIPK3 K51A/R69H cells; experiment: Cell viability assay with or without zVAD, L929 RIPK3-/- + RIPK3 K51A/R69H; type: cell-based, mouse
Method in brief: (§1)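 L929 cells were grown in MEM with 10% FBS. RIPK3 was knocked out by CRISPR/Cas9 (sgRNA against mouse RIPK3), and knockout was confirmed by sequencing and immunoblot. Knockout lines with or without re-expressed RIPK3 K51A or K51A/R69H were seeded at 10,000–20,000 cells/well and left to attach for 24 h. Cells were exposed to test compound alone or with zVAD for 18–20 h. Viability was read by CCK-8 (1–2 h, 37 °C, A450). Three experiments in triplicate; CC50 by nonlinear regression.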

[6] = system: caspase 3 and caspase 8 cleavage in L929 cells; experiment: Western blot of caspase 3 and caspase 8 cleavage in L929 cells; type: cell-based, mouse; settings: L929, 3 hours
Method in brief: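 L929 cells in 12-well plates at about 80% confluency were exposed for 3 h to test compound, DMSO or medium, each with 10 µM zVAD. Cells were lysed at room temperature in a Triton X-100/Tris-based 1× SDS sample buffer and boiled 10 min. Proteins were run on 15% SDS-PAGE and blotted to PVDF. Membranes were blocked in 5% milk and probed for caspase 3 and caspase 8 cleavage overnight at 4 °C. Three independent experiments.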

[7] = system: L929 RIPK3-/- + RIPK3 K51A cells; experiment: Cell viability assay with or without zVAD, L929 RIPK3-/- + RIPK3 K51A; type: cell-based, mouse; settings: 1.6 μM, without zVAD
Method in brief: as §1

[8] = system: HT29 cells (TNF-α-induced necroptosis); experiment: Necroptosis induction and inhibition assay in HT29; type: cell-based, human; settings: Homo sapiens, HT-29, read-out: EC50^HT29 against TNF-α-induced necroptosis, zVAD (20 μM), human TNF-α (40 ng/mL), Smac mimetic SM-164 (100 nM), CCK-8
[9] = biological target: mRIPK3^KD R69H (Mus musculus, UniProt Q9QZL0, C111A/R69H); experiment: Size-exclusion chromatography; settings: protein 10 mg/mL, compound 1 mM
mRIPK3^KD R69H, sequence (Q9QZL0 1-313 R69H/C111A): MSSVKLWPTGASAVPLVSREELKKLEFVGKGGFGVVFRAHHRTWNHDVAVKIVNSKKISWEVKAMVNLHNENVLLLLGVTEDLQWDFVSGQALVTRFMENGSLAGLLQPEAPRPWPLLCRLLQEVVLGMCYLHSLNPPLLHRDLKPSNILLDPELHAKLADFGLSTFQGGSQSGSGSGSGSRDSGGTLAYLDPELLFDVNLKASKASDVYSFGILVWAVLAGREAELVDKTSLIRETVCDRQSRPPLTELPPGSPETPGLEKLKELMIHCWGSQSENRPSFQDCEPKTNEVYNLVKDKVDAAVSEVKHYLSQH
Method in brief: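 Mouse RIPK3 kinase domain 1-313 (C111A/R69H, C-terminal 10×His) was expressed in Sf-9 cells by baculovirus, with 10 µM test compound or DMSO added to the lysate. Ni-NTA eluate was concentrated to 10 mg/mL, incubated with 1 mM compound and centrifuged at 17,000 g for 15 min. It was then run on Superdex 200 Increase 10/300 in 25 mM Tris pH 8.0, 150 mM NaCl, 5 mM DTT plus 10 µM compound. Three independent runs.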

[10] = system: RIPK3-mediated apoptosis; settings: cited from earlier work

concentration at which caspase 3 is activated [4] [µM]	elution position of mRIPK3^KD R69H in complex with inhibitor [9]	Compound	pEC50 [1]	number of kinases inhibited by >65% [2] [kinases]	interaction between RIPK3 and RIPK1 (co-immunoprecipitation) [3]	apoptosis in cells expressing RIPK3 K51A and R69H double mutation [5]	activation of the apoptotic pathway: cleavage of caspase 8 and caspase 3 (Western blot) [6]	viability of cells expressing the ATPase-inactive RIPK3 K51A mutant [7]	pEC50 [8]	concentration triggering RIPK3-mediated apoptosis relative to EC50 [10]
5	aligns with a monomer	CC(C)S(=O)(=O)c1ccc2nccc(Nc3ccc4scnc4c3)c2c1 [GSK'872, reference compound]	5.44	13	enhances the interaction between RIPK3 and RIPK1	does not cause such apoptosis	cleavage of caspase 8 and caspase 3	significantly reduces the viability	5.10	–
–	–	GSK'840	–	–	–	–	–	–	–	approximately twice their EC50 values
